Assay results as given in PMC8159897 (Angewandte Chemie (International ed. in English), 2021).

Key:
[1] = Critical micelle concentration; assay type: physicochemical; details: self-assembly / aggregation (Figures S2, S16)
[2] = system: Golgi of HeLa cells; assay: Golgi accumulation; assay type: cell-based; details: pS1 10 μM, from 1 minute to 8 minutes of incubation
How it was run: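 HeLa cells first transfected 24 h with CellLight Golgi-RFP to mark the Golgi. They were then given the NBD-labelled thiophosphopeptide test compound at 10 μM and imaged live by confocal microscopy 1, 4 and 8 min after addition. Golgi-localised green (NBD) fluorescence was compared with the red Golgi-RFP signal, and the RFP stain was checked for bleed-through into the green channel.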

[3] = system: alkaline phosphatase (ALP); details: incubated with ALP (0.1 U/mL) for about 16 minutes (Figure S15)

| Structure (SMILES) | critical micelle concentration (CMC) [1] | enhancement of fluorescence intensity at the Golgi [2] | conversion ratio to dephosphorylated product [3] |
| --- | --- | --- | --- |
| O=C(CCNc1ccc([N+](=O)[O-])c2nonc12)N[C@H](Cc1ccccc1)C(=O)N[C@H](Cc1ccccc1)C(=O)NCCSP(=O)(O)O [pS1] | 6.0 µM | about 7 times | – |
| O=C(Cc1ccc2ccccc2c1)N[C@H](Cc1ccccc1)C(=O)N[C@H](Cc1ccccc1)C(=O)NCCSP(=O)(O)O [pS2] | 9.5 µM | – | nearly fully converted |
